Data on 2 compounds can be found in ChEMBL document CHEMBL1926564, “Design, synthesis and biological activity of original pyrazolo-pyrido-diazepine, -pyrazine and -oxazine dione derivatives as novel dual Nox4/Nox1 inhibitors” (Bioorg Med Chem, 2011).

SMILES strings stand for the structures.

In general, Cmax refers to the peak of the concentration-time curve. A word on the inhibition: it is the share of the control response that was lost under treatment. Low readings indicate little suppression, high ones strong suppression. In general, IC50 refers to the concentration that gives 50% inhibition. In general, Papp refers to the rate of passage across a membrane or cell layer, normalised by area and donor concentration. Usually bioavailability stands for the share of a dose that reaches the circulation, judged against a reference dose that is usually intravenous. In general, logD refers to the decadic logarithm of the distribution of all forms, ionised or not, between an organic phase and buffer at a given pH. A low value points to lower lipophilicity. The efflux ratio is the permeability from basolateral to apical divided by that in the opposite direction, in the common usage. What is called AUC(0-inf) is the area under the concentration-time curve extrapolated to infinity. The CL/F is clearance divided by bioavailability, as obtained after extravascular dosing. What is called Ki is a dissociation constant, usually derived from enzyme kinetics or from competition with a known ligand. One may read the half-life as the time in which the quantity being followed falls by half. Higher therefore signals slow loss. Broadly, the fraction unbound is free concentration divided by total concentration. Read a low fraction unbound as extensive binding.

The species entered for one data set is Homo sapiens. Description: Selectivity ratio of Ki for human NOX2 to Ki for human NOX4. The method in brief: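 Ratio of Ki values from the Amplex Red membrane ROS assay (PMN membranes for Nox2, Nox4-overexpressing membranes), NADPH-triggered, 1 nM–100 µM, 20 min at 37 °C; Ki via Cheng-Prusoff.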
Data set [1] in a line: Cmax in Sprague-Dawley rat at 5 mg/kg, iv. The arrangement: dose 5 mg/kg, route intravenous. Conditions: in vivo. Type of data set: ADME, organism-based. The procedure, abridged:
(§1)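 Rats in two groups of three: 5 mg/kg iv in EDPW (10% EtOH, 10% DMA, 30% PG, 50% water) or 10 mg/kg oral in aqueous 0.5% CMC/0.25% Tween 20. Carotid arterial cannula blood sampled up to 24 h. Plasma levels by LC/MS/MS (LLOQ 1.00 ng/mL); noncompartmental analysis.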

For another data set, the target named is hERG (Homo sapiens, UniProt Q12809). Description: Inhibition of hERG at 1 uM by patch clamp assay. Type of data set: toxicity.
hERG, sequence (Q12809 whole entry): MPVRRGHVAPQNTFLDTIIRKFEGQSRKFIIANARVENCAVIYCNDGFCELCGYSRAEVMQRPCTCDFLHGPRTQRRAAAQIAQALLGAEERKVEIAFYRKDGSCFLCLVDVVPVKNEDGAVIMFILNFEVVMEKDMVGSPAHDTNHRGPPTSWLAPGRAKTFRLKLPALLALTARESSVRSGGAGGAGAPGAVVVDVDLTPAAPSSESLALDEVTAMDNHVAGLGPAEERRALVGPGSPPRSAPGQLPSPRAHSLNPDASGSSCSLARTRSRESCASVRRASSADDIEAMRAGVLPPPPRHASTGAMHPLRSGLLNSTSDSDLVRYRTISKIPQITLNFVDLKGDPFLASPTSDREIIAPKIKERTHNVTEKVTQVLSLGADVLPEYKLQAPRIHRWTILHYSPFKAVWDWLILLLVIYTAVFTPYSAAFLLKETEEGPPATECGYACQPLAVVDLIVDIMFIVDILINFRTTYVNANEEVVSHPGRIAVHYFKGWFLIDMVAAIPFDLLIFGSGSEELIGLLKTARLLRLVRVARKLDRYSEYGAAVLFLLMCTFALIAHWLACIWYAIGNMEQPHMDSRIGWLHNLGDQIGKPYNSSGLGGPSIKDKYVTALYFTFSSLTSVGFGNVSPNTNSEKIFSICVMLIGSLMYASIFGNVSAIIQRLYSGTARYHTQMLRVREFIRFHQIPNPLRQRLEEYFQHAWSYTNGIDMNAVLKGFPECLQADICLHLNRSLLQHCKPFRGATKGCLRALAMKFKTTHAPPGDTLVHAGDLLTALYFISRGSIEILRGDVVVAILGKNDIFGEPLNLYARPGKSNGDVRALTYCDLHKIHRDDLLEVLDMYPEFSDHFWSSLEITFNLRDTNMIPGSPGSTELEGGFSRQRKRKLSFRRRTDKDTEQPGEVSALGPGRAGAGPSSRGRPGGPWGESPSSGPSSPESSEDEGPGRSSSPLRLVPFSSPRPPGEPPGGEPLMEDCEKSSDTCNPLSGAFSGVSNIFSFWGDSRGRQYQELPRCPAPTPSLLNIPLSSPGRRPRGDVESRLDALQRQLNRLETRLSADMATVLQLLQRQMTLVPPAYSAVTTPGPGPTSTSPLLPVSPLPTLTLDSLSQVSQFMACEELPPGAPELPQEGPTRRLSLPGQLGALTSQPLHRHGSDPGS
The next data set addresses Cytochrome P450 2C19 (Homo sapiens, UniProt P33261). Description: Inhibition of human recombinant CYP2C19 by mass spectrophotometry. It counts as ADME. The procedure, abridged:
(§2)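 Compound 0.1–25 µM (0.3% DMSO) incubated with microsomes, NADPH and isoform-specific probe substrate. CYP2C19, 2C9, 2D6, 3A4 metabolites measured by mass spectrometry; CYP1A2 by fluorescent metabolite. IC50 from reduced metabolite formation versus vehicle.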

The nature of data set [2]: Apparent permeability across human Caco2 cells at 10 uM after 2 hrs. To be noted: Caco-2. It counts as ADME, cell-based. The method in brief:
(§3)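 Caco-2 monolayers grown 20 days, TEER >800 ohm·cm². Compound 10 µM final in HBSS pH 6.5 (1% DMSO), dosed apical (A→B) or basolateral (B→A), 2 h at 37 °C; both compartments sampled, LC–MS/MS cassette analysis with 5-point calibration.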

The next data set has as its target Cytochrome P450 2D6 (Homo sapiens, UniProt P10635). The experiment in a line: Inhibition of human recombinant CYP2D6 by mass spectrophotometry. Type of data set: ADME. The procedure, abridged:
as §2

The nature of data set [3]: Mutagenicity in micronucleus at 500 uM by in vitro assay. Type of data set: ADME.
A short description of data set [4]: Oral bioavailability in Sprague-Dawley rat at 10 mg/kg. Type of data set: ADME, organism-based. To be noted: in vivo. The procedure, abridged:
as §1

A further data set addresses Cytochrome P450 3A4 (Homo sapiens, UniProt P08684). The experiment in a line: Inhibition of human recombinant CYP3A4 by mass spectrophotometry. Type of data set: ADME. The procedure, abridged: as §2
Data set [5] is described as follows: Lipophilicity, log D of the compound at pH 7.4. Type of data set: physicochemical. To be noted: buffer.
Another data set deals with Cytochrome P450 2C9 (Homo sapiens, UniProt P11712). Description: Inhibition of human recombinant CYP2C9 by mass spectrophotometry. It counts as ADME. The method in brief:
as §2

Data set [6] can be described thus: Efflux ratio of apparent permeability across human Caco2 cells at 10 uM after 2 hrs. It counts as ADME, cell-based. Conditions: Caco-2. The method in brief:
as §3
In general terms: Caco-2 monolayers are a common model of the intestinal barrier.

The nature of data set [7]: AUC (infinity) in Sprague-Dawley rat at 5 mg/kg, iv. Type of data set: ADME, organism-based. To be noted: plasma. The arrangement: time infinity, dose 5 mg/kg, route intravenous. The method in brief:
as §1

The nature of data set [8]: Cmax in Sprague-Dawley rat at 10 mg/kg, po. It counts as ADME, organism-based. The arrangement: dose 10 mg/kg, route oral. Conditions: in vivo. The procedure, abridged:
as §1

In a further data set the target is T1, Cytochrome P450 1A2 (Homo sapiens, UniProt P05177).
T1 sequence (P05177 whole entry): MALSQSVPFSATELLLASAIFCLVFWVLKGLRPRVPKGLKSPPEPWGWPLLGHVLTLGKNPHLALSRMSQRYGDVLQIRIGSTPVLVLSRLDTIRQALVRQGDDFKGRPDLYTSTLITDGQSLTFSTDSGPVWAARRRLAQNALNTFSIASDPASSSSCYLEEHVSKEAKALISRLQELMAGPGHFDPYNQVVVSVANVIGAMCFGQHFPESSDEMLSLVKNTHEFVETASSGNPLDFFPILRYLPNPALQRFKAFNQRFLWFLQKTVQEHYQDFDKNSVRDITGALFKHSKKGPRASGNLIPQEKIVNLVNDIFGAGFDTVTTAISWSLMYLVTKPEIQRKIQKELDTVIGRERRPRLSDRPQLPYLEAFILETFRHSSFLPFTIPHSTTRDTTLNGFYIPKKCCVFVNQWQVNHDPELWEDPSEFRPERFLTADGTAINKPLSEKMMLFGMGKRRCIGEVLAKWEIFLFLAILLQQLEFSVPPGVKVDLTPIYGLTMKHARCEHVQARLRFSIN
The experiment in a line: Inhibition of human recombinant CYP1A2 assessed as inhibition of fluorescent metabolite formation. It counts as ADME. The method in brief: as §2

In data set [9] the test system is Salmonella typhimurium. Description: Genotoxicity in Salmonella Typhimurium at 100 uM by AMES test. Type of data set: toxicity, organism-based. Conditions: salmonella enterica subsp. enterica serovar typhimurium.
Data set [10] is described as follows: Clearance in Sprague-Dawley rat at 10 mg/kg, po. The arrangement: dose 10 mg/kg, route oral. To be noted: in vivo. Type of data set: ADME, organism-based. The procedure, abridged:
as §1

The next data set deals with T2, NADPH oxidase 4 (Homo sapiens, UniProt Q9NPH5).
T2 sequence (Q9NPH5 whole entry): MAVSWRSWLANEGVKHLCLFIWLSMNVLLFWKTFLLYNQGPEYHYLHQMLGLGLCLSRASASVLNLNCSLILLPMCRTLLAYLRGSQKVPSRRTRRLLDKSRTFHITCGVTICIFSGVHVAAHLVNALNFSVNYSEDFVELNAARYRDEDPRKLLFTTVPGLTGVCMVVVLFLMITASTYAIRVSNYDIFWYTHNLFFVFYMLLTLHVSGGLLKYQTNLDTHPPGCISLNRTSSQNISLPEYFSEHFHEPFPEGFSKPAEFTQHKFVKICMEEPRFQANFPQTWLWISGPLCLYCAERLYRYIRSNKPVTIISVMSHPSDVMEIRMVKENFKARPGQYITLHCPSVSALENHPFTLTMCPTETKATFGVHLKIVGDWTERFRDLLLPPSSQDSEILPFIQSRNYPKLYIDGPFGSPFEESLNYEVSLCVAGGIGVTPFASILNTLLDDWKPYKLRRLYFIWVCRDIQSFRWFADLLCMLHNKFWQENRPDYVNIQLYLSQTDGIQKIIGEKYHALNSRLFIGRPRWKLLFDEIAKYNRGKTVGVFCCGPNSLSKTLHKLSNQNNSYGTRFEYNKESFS
The experiment in a line: Antagonist activity at human NOX4 expressed in CHO cell membrane coexpressing tetracylin repressor assessed as inhibition of ROS production after 20 mins by cell-free amplex red assay. To be noted: in the assay text read “HEK293 cell membrane” for “CHO cell membrane”. It counts as functional. The method in brief:
(§4)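 Membranes from tetracycline-induced (24 h) Nox-expressing cells or human PMN (Nox2), sucrose-gradient purified; or xanthine oxidase. Incubated in PBS with Amplex Red, HRP and cofactors; NADPH (Nox) or xanthine starts ROS. Compound 1 nM–100 µM, 20 min at 37 °C, plate-reader. Background without membranes or agonist. Ki by Cheng-Prusoff; mean of ≥3 experiments in triplicate.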

The test system of data set [11] is Salmonella typhimurium. Description: Mutagenicity in Salmonella Typhimurium at 100 uM by AMES test. Type of data set: toxicity, organism-based. To be noted: salmonella enterica subsp. enterica serovar typhimurium.
A short description of data set [12]: Volume of distribution at steady state in Sprague-Dawley rat at 5 mg/kg, iv. Type of data set: ADME, organism-based. More on the design: dose 5 mg/kg, route intravenous. Conditions: in vivo, read-out: Vdss. The procedure, abridged: as §1
The nature of data set [13]: Half life in Sprague-Dawley rat at 10 mg/kg, po. More on the design: dose 10 mg/kg, route oral. Conditions: in vivo. Type of data set: ADME, organism-based. The method in brief:
as §1

The target in data set [14] is Xanthine dehydrogenase/oxidase (Homo sapiens, UniProt P47989). The experiment in a line: Inhibition of xanthine oxidase assessed as inhibition of ROS production after 20 mins by cell-free amplex red assay. The procedure, abridged:
as §4

Data set [15] can be described thus: Fraction unbound in rat plasma containing 50% plasma protein. It counts as ADME, cell-free. The procedure, abridged:
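Rat plasma protein binding in 50% plasma; fraction unbound reported.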

Xanthine dehydrogenase/oxidase, sequence (P47989 whole entry): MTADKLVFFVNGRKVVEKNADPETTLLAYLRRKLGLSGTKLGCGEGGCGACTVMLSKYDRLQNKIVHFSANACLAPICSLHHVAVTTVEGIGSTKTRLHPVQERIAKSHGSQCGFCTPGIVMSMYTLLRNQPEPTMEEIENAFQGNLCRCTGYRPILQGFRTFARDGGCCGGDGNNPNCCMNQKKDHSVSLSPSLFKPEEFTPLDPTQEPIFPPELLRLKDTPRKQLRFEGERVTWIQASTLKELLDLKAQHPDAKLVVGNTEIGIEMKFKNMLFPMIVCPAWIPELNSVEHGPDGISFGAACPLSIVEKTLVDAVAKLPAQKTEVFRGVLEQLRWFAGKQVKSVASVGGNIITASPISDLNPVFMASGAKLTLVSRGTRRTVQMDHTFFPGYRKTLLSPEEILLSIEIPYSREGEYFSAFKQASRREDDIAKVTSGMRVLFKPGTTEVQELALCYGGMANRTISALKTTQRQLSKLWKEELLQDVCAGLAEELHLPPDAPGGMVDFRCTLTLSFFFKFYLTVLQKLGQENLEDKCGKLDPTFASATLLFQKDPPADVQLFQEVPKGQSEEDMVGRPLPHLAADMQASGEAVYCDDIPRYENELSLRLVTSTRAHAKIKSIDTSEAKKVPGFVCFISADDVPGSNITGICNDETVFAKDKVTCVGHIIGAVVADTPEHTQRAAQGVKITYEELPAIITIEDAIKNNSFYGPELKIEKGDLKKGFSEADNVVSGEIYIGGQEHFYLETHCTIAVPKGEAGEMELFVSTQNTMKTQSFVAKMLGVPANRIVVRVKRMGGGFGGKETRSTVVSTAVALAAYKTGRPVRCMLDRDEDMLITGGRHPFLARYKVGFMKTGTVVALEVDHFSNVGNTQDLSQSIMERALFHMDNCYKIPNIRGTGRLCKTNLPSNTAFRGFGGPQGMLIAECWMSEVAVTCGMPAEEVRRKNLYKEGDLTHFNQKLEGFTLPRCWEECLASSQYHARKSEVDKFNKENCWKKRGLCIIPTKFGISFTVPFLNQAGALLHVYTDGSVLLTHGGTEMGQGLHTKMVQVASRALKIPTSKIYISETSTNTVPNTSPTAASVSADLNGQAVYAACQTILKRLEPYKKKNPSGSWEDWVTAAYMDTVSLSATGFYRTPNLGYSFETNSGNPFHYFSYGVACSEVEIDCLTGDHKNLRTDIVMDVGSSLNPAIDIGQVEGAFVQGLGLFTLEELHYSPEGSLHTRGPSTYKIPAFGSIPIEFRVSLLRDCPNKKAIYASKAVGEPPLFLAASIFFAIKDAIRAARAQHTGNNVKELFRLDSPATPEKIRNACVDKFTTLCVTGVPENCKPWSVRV
Cytochrome P450 2C19, sequence (P33261 whole entry, canonical isoform): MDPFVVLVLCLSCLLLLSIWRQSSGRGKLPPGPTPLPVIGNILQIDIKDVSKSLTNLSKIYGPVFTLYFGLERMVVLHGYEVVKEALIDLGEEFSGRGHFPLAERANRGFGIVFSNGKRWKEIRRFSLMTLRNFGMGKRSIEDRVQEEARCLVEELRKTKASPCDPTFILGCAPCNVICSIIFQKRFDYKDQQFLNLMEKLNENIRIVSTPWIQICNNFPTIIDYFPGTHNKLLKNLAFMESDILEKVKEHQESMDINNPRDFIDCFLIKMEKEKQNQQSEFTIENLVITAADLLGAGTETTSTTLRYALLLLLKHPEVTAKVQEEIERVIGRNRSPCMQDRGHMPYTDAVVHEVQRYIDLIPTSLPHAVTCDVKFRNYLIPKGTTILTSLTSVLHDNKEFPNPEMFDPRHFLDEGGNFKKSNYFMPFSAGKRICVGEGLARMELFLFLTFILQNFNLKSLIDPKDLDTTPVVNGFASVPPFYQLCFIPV
Cytochrome P450 3A4, sequence (P08684 whole entry): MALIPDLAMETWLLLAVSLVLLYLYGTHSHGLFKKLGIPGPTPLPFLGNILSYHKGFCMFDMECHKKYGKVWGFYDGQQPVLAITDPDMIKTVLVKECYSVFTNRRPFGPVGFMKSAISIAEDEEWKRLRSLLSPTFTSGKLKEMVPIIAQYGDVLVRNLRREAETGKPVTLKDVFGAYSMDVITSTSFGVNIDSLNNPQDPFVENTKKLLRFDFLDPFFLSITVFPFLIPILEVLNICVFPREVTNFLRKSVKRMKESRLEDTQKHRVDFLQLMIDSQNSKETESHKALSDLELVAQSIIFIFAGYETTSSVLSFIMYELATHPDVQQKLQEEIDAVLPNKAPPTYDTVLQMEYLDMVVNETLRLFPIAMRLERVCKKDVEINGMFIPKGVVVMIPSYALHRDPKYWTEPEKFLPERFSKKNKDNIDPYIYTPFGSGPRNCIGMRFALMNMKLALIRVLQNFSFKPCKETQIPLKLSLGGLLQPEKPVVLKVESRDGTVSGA
Cytochrome P450 2C9, sequence (P11712 whole entry): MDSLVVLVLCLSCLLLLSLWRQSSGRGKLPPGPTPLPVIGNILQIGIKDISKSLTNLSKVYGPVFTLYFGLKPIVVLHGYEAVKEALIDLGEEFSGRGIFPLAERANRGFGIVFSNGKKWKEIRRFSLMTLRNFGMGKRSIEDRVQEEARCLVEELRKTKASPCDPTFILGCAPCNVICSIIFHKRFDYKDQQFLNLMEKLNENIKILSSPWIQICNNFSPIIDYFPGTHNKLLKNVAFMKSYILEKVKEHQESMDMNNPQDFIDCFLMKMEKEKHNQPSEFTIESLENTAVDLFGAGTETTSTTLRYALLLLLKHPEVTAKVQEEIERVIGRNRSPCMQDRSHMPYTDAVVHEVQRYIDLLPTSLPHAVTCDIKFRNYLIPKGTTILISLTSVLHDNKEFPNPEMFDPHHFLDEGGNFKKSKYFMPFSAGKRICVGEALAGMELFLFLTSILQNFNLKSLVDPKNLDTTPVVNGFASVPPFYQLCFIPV
Cytochrome P450 2D6, sequence (P10635 whole entry): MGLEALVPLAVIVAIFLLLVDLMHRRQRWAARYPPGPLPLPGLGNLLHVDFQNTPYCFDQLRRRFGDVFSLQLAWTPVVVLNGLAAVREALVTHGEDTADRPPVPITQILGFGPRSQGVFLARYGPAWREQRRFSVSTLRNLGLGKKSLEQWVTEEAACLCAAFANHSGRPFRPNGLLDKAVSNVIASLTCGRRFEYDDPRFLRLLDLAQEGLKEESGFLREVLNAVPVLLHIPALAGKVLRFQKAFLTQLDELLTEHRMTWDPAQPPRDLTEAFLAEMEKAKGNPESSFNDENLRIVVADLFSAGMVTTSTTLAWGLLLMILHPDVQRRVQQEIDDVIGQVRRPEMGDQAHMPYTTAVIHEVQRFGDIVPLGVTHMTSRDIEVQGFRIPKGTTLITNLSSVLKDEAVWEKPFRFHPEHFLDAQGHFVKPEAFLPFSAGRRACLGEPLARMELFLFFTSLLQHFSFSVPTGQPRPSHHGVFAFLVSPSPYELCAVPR

Regarding `Cl.O=c1c2c3n(c(=O)cc2[nH]n1-c1ccccc1Cl)CCCN(Cc1ccccc1)C3`, the Ratio Ki in the data set filed under Homo sapiens was 18.6. Moreover, the Cmax in data set [1] was found to be 42.3 µg/mL; in data set [8], 14.9 µg/mL. Moreover, on hERG, the inhibition at 1 µM turned out to be 8.7%. For the same compound, the 50% inhibitory concentration (IC50) on Cytochrome P450 2C19, on Cytochrome P450 2D6, at Cytochrome P450 3A4, on Cytochrome P450 2C9 and on Cytochrome P450 1A2 was above 25 µM each time. The Papp at 2 h, 10 µM in data set [2] was determined as 422 nm/s. The Activity entry (in data set [3]; in the data set on Salmonella typhimurium [9]; with Salmonella typhimurium [11]) was “Non-toxic” throughout. The bioavailability in [4] was found to be 53%. This compound gave a logD in data set [5] of 2.23. For the same compound, in [6], the efflux ratio at 2 h, 10 µM came to 0.48. Besides, in data set [7], the AUC(0-inf) worked out at 39.3 µg·h/mL. This compound also gave a CL/F in data set [10] of 0.26 L/h/kg. Besides, the Ki was 0.072 µM on NADPH oxidase 4 and above 30 µM in data set [14]. The Vd in data set [12] was determined as 0.28 L/kg. In data set [13], this compound showed a half-life of 2.37 h. The fraction unbound in data set [15] was 0.12.

With `Cl.O=c1c2c3n(c(=O)cc2[nH]n1-c1ccccc1Cl)CCCN(Cc1ccccn1)C3`, the Cmax in [1] stood at 21.8 µg/mL; in data set [8], 11.3 µg/mL. The Papp at 2 h, 10 µM in [2] was determined as 18 nm/s. Further, the bioavailability in data set [4] is 42%. This compound also displayed a log distribution coefficient (logD) in [5] of 1.1. The efflux ratio at 2 h, 10 µM in data set [6] came to 10.1. This compound returned an AUC(0-inf) in [7] of 11.8 µg·h/mL. In data set [10], this compound gave an apparent clearance (CL/F) of 1.02 L/h/kg. At NADPH oxidase 4, the Ki is 0.067 µM. Also, the Vd in [12] was determined as 0.47 L/kg. The same compound had a half-life in data set [13] of 3.63 h. In [15], this compound displayed a fraction unbound of 0.026.
